SR-BI DiI-HDL act: activators of SR-BI mediated DiI-HDL uptake, primary screen, ldlA[mSR-BI] CHO cells, DiI fluorescence | 3 h; 100 = double the neutral-control signal | activation, % at 12.5 µM | actives 0.096% (n = 320,000);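 active means mean replicate activation of at least 60% and every replicate at or above 60%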;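 further: 0% = median plate neutral-control signal and 100% = twice that signal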
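Test system: SR-BI-overexpressing, LDLR-lacking CHO cells; Medium: Ham's F12 with 0.5% BSA, HEPES 25 mM, pH 7.4; Schedule: 3 h, 37 °C; Technique: bottom-read fluorescence, 550/595 nm.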
dFosB activator: activators of delta FosB homodimer, primary screen, biochemical, fluorescence polarization, TAMRA-CDK5 oligo, single point; purified delta FosB; percent of positive-control signal above neutral wells; activation, % at 25 µM; actives 0.99% (n = 340,000); AID 493131, 2011;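 active means mean activation above about 17%, with every replicate also reaching it, limit read from the data, passing the limit was not always enough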
RAD54 branch: inhibitors of human RAD54 branch migration, primary screen, biochemical, fluorescence, single point | DNA repair and recombination protein RAD54-like (Homo sapiens), Q92698 | RAD54 Holliday junction branch migration, FAM/BHQ fluorescence | inhibition, % at 10.4 µM | actives 0.14% (n = 360,000) | AID 602329, 2012;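 active means mean normalized replicate activity at least 40 and at least half of replicates scoring 40 or more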;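 further: 0% = median of neutral control wells and 100% = median of positive control wells; inhibitors cause a drop in the FAM fluorescence signal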
S100A4 inh HTS: inhibitors of S100A4-myosin IIA peptide binding, primary screen, biochemical, fluorescence polarization, TAMRA-MyoIIA peptide; Protein S100-A4 (Homo sapiens), P26447; inhibition, % at 10.7 µM; actives 0.14% (n = 360,000); AID 652163, 2013;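 active means mean inhibition of at least 70% across replicates, with every replicate also reaching that level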
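assay system = human S100A4 monomer with TAMRA-labelled myosin IIA peptide | also added = labelled myosin peptide probe, 5 nM | incubation = 5 min between mix addition and reading | control set = DMSO and TFP controls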
SR-BI DiI inh: inhibitors of SR-BI mediated HDL lipid uptake, primary screen, ldlA[mSR-BI] cells, fluorescence, single point | Scavenger receptor class B member 1 (Mus musculus), Q61009 | ldlA[mSR-BI] CHO cells, DiI-HDL uptake fluorescence, 3 h | inhibition, % at 12.5 µM | actives 0.96% (n = 320,000) | AID 488896, 2010;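 active means mean replicate inhibition of at least 70% and a set share of replicates each scoring 70 or more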;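 further: 0% = median of neutral control wells and 100% = median of positive control wells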
Target sequence (Q61009 whole entry, looked up): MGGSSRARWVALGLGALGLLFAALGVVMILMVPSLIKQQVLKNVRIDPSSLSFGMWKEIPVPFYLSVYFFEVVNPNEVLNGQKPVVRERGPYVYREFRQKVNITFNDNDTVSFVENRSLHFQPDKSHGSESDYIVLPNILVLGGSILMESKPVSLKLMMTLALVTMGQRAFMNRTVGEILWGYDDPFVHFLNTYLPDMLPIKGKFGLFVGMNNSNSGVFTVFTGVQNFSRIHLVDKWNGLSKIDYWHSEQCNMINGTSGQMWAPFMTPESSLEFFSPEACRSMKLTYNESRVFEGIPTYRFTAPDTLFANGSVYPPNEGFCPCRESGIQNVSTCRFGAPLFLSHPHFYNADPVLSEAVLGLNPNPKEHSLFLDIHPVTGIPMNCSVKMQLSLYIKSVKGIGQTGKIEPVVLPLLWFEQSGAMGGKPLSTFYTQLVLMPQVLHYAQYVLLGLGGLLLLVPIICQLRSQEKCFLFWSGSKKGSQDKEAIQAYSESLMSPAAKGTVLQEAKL
PvdQ inh: P. aeruginosa PvdQ acylase inhibitors, primary screen, biochemical, fluorescence, plate reader and imaging, single point; purified PvdQ acylase; inhibition, % at 10 µM; PvdQ acylase [Pseudomonas aeruginosa LESB58]; actives 0.063% (n = 340,000); in the data active means inhibition above about 30%, passing the limit was not always enough;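 further: 0% = vehicle neutral wells and 100% = reference inhibitor wells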
DiI quencher: counter-screen for SR-BI lipid transfer inhibitors: DiI fluorescence quenchers; shares compounds with SR-BI DiI inh; cell-free DiI-HDL fluorescence quenching, 30 min; AC50, µM (doses to about 35 µM), for inactives: at the top dose activity change, negative = quenching; actives 20% (n = 470); AID 540326;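 active means quenching, a falling signal, with AC50 below a set limit tied to the top valid dose, actives reach about 32 µM in these data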
* hit, by the source's call; i = inactive; u = inconclusive; x = no result shown. Sampled rows, rich in hits. Any-hit rate of the full collection: about 1.6%.

SMILES | SR-BI DiI-HDL act | dFosB activator | RAD54 branch | S100A4 inh HTS | SR-BI DiI inh | PvdQ inh | DiI quencher
Cc1cccc(NC(=S)N(C)C)c1C | 3.7 | 0.1 | x | 0.8 | -3.7 | -12.9 | x
CCOC(=O)Nc1cccc(NC(=O)c2cc(OC)cc(OC)c2)c1 | -74.4 | 1.0 | 8.8 | x | 74.4* | 1.1 | 9.7%
COc1ccccc1CNC(=O)C1CCC(CNC(=O)[C@@H]2Cc3ccccc3CN2)CC1 (stereo partly specified) | -77.0 | -13.0 | -2.4 | 6.3 | 77.0* | 3.0 | -4.6%
O=C(Nc1ccc(F)cc1)N[C@@H]1C[C@@H]2O[C@@H](CO)CC[C@@H]2O[C@@H]1CCc1ccc(-c2ccccc2)cc1 | x | x | x | 2.7 | x | x | x
COc1ccc(CCN2CC(C(=O)NCc3cc(C(C)C)no3)CCC2=O)cc1 (stereo unspecified) | 12.1 | -4.2 | -24.2 | 4.7 | -12.1 | -11.9 | -2.0%
COCCn1c(=NC(=O)c2cccs2)sc2cc(NC(C)=O)ccc21 | -55.7 | -7.8 | x | x | 55.7 | 6.9 | x
O=C(NCCc1ccccc1)C1CCN(C(=O)c2sccc2-n2cccc2)CC1 | -80.7 | -9.7 | 1.9 | 5.6 | 80.7* | -2.0 | -6.1%
CCOC(=O)Nc1nc(-c2ccccc2)c(C(=O)c2ccccc2)s1 | -74.9 | -5.1 | -0.1 | x | 74.9* | -8.5 | -1.8%
COc1cc(/C=N/NC(=O)c2ccc(Cl)c(S(N)(=O)=O)c2)ccc1OCC(N)=O | x | -2.3 | x | -1.1 | x | 12.0 | x
COc1cc(-c2nnn(Cc3ccccc3C)n2)cc(OC)c1OC | -101.1 | -10.6 | -4.0 | -1.2 | 101.1* | -14.7 | 2.0%
CN(C(=O)COC(=O)CCc1c[nH]c2ccccc12)c1ccccc1 | 25.0 | -10.1 | 4.4 | 1.9 | -25.0 | -15.0 | -5.1%
Cc1ccc(-c2cc(C(=O)Nc3sc4c(c3C(=O)NCc3ccco3)CCC4)[nH]n2)c(O)c1 | -82.6 | -16.8 | 1.6 | 5.7 | 82.6* | -4.4 | i
Cc1ccc(Sc2nc(-c3ccccc3)nnc2C(F)(F)F)cc1 | -70.1 | 2.7 | 1.3 | x | u | -2.7 | -1.4%
Cc1ccc(-c2cc(C(F)F)n3ncc(C(=O)N4CCN(c5cccc(C)c5C)CC4)c3n2)cc1 | -45.5 | -14.5 | -4.3 | x | 45.5 | -11.0 | 0.5%
CC(=O)c1c(C)[nH]c(C(=O)Nc2ccc(C)c(S(=O)(=O)Nc3ccc(C)cc3C)c2)c1C | -83.4 | -9.0 | 2.0 | -0.3 | 83.4* | -10.2 | 11.0%
[N-]=[N+]=NCCCNC(=O)Nc1ccccc1 | x | x | x | 4.0 | x | x | x
C[C@H]1CCCCO[C@H](CN(C)C(=O)NC2CCCCC2)[C@@H](C)CN([C@@H](C)CO)C(=O)c2cc(NC(=O)CCCN(C)C)ccc2O1 | x | x | 8.3 | 14.0 | x | x | x
CC(C)c1nc2oc3c(NCC4CCCO4)ncnc3c2c2c1COC(C)(C)C2 (stereo unspecified) | -7.0 | 2.3 | -6.3 | x | 7.0 | -11.1 | x
Cc1ccc(-n2nnnc2SCC(=O)NC(=O)Nc2ccc3c(c2)OCCO3)cc1 | 16.5 | u | x | 2.5 | -16.5 | -10.0 | x
CC(=O)c1ccc(N2CCN(C(=O)c3cc(-c4cccnc4)nc4ccc(Br)cc34)CC2)cc1 | -9.5 | -10.0 | 4.0 | -1.7 | 9.5 | -11.1 | -5.4%
O=C(Nc1cccc(NC(=O)c2ccccc2Cl)c1)c1ccc(F)cc1 | -79.1 | -5.1 | 9.8 | -1.8 | 79.1* | 8.8 | -1.3%
Cc1cc(C)nc(Nc2n[nH]c(-c3ccc(C(C)(C)C)cc3)n2)n1 | -108.1 | 0.8 | 3.6 | 3.7 | 108.1* | -22.5 | 10.7µM*
CCOc1cc(NC(=S)NCC2CCCO2)c(OCC)cc1NC(=O)c1ccccc1C (stereo unspecified) | -8.2 | -6.7 | -23.6 | x | 8.2 | -11.1 | x
